Changes are numbered by the printed parent chain.
Tests used:
GK-WT [1] = molecular target: T1, GK-WT (Homo sapiens, UniProt P35557); experiment: DSC thermal denaturation
T1 sequence (P35557 1-465): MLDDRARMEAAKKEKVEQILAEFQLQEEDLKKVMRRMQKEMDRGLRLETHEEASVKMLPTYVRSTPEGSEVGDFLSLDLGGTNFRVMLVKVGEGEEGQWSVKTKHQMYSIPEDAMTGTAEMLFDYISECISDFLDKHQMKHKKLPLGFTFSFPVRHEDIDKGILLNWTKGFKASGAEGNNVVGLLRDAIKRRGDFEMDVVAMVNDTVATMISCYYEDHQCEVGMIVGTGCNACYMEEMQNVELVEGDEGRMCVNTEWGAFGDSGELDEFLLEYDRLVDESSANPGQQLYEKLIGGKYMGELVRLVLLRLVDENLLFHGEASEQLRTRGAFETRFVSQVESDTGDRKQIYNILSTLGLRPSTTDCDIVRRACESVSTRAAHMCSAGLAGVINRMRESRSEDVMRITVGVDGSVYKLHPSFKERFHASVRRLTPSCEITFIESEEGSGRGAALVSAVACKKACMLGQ
Outline: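 Wild-type recombinant human GK was run by DSC at 0.3 mg/ml (6 µM) in 5 mM phosphate, 100 mM KCl, pH 7.3, in buffer or 20% glycerol, with glucose up to 300 mM. The scan was 0.25 degree/min against a protein-free reference. Tm was plotted against glucose and fit to a hyperbola for EC50. Unfolding rate constant used k=vCp/(Qt−Q) to derive activation energy.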

GK-WT [2] = molecular target: T1, GK-WT; experiment: Urea unfolding/refolding of GK by tryptophan fluorescence; settings: 20°C, pH 7.3
Outline: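 GK-WT unfolding was followed by urea titration in 20 mM PO4, 50 mM KCl, 1 mM EDTA, 1 mM DTT, pH 7.3, 20 °C, ± 20% glycerol, ± 300 mM glucose. I320/I360 was read at 295 nm excitation, and ΔGu(H2O) came from a two-state fit. Reversibility was tested after 30 min in 4 or 8 M urea, then dialysis, by restoration of the spectrum and glucose response.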

GK-W167 (W99R/W257F) = molecular target: T2, GK-W167 (W99R/W257F) (Homo sapiens, UniProt P35557, W257F/W99R); experiment: D-glucose binding by tryptophan fluorescence titration; settings: W-167, no GKA
T2 sequence (P35557 1-465 W99R/W257F): T1 sequence (P35557 1-465) with W99R, W257F

GK-W99 (W167F/W257F) = molecular target: T3, GK-W99 (W167F/W257F) (Homo sapiens, UniProt P35557, W167F/W257F); experiment: as above; settings: W-99, no GKA
T3 sequence (P35557 1-465 W167F/W257F): T1 sequence (P35557 1-465) with W167F, W257F

[3] = GK-WT in 20% glycerol, 300 mM D-glucose
[4] = GK-WT in buffer, 300 mM D-glucose
[5] = GK-WT, 20% glycerol, 7.5 mM D-glucose
[6] = GK-WT, 20% glycerol, 50 mM D-glucose
[7] = GK-WT, 20% glycerol, 100 mM D-glucose
[8] = GK-WT, 20% glycerol, 200 mM D-glucose
[9] = GK-WT, buffer, 7.5 mM D-glucose
[10] = GK-WT, buffer, 100 mM D-glucose
[11] = GK-WT, buffer, 200 mM D-glucose

OC[C@H]1OC(O)[C@H](O)[C@@H](O)[C@@H]1O (stereo partly drawn) [D-glucose]
EC50 (GK-WT [1]; EC50 of glucose dependency of heat capacity (Cp), 20% glycerol, hyperbolic fit): 35 mM
Cp^m (GK-WT [1]; [3]): 222.2 kJ/mol/°C
ΔH thermal denaturation (GK-WT [1]; [3]): 707.1 kJ/mol
Tm (GK-WT [1]; GK-WT in 20% glycerol, 300 mM D-glucose, DSC): 56.9 °C
Cp^m (GK-WT [1]; [4]): 130.5 kJ/mol/°C
ΔH thermal denaturation (GK-WT [1]; [4]): 564.8 kJ/mol
Tm (GK-WT [1]; GK-WT in buffer, 300 mM D-glucose, DSC): 52.2 °C
Cp^m (GK-WT [1]; [5]): 148.1 kJ/mol/°C
Ea thermal denaturation (GK-WT [1]; [5]): 733.6 kJ/mol
Tm (GK-WT [1]; [5]): 52.6 °C
Cp^m (GK-WT [1]; [6]): 186.2 kJ/mol/°C
Ea thermal denaturation (GK-WT [1]; [6]): 795.5 kJ/mol
Tm (GK-WT [1]; [6]): 54.8 °C
Cp^m (GK-WT [1]; [7]): 196.2 kJ/mol/°C
Ea thermal denaturation (GK-WT [1]; [7]): 809.9 kJ/mol
Tm (GK-WT [1]; [7]): 55.5 °C
Cp^m (GK-WT [1]; [8]): 212.5 kJ/mol/°C
Ea thermal denaturation (GK-WT [1]; [8]): 795.2 kJ/mol
Tm (GK-WT [1]; [8]): 56.3 °C
Ea thermal denaturation (GK-WT [1]; GK-WT, 20% glycerol, 300 mM D-glucose): 791.9 kJ/mol
Cp^m (GK-WT [1]; [9]): 63.2 kJ/mol/°C
Ea thermal denaturation (GK-WT [1]; [9]): 502 kJ/mol
Tm (GK-WT [1]; [9]): 48.0 °C
Cp^m (GK-WT [1]; GK-WT, buffer, 25 mM D-glucose): 90.8 kJ/mol/°C
Ea thermal denaturation (GK-WT [1]; GK-WT, buffer, 25 mM D-glucose): 562.2 kJ/mol
Tm (GK-WT [1]; GK-WT, buffer, 25 mM D-glucose): 49.5 °C
Cp^m (GK-WT [1]; GK-WT, buffer, 50 mM D-glucose): 101.7 kJ/mol/°C
Ea thermal denaturation (GK-WT [1]; GK-WT, buffer, 50 mM D-glucose): 575.2 kJ/mol
Tm (GK-WT [1]; GK-WT, buffer, 50 mM D-glucose): 50.0 °C
Cp^m (GK-WT [1]; [10]): 109.6 kJ/mol/°C
Ea thermal denaturation (GK-WT [1]; [10]): 571 kJ/mol
Tm (GK-WT [1]; [10]): 50.9 °C
Cp^m (GK-WT [1]; [11]): 128.4 kJ/mol/°C
Ea thermal denaturation (GK-WT [1]; [11]): 586.9 kJ/mol
Tm (GK-WT [1]; [11]): 52.2 °C
Ea thermal denaturation (GK-WT [1]; GK-WT, buffer, 300 mM D-glucose): 572 kJ/mol
ΔGu(H2O) of urea denaturation (GK-WT [2]; GK-WT in 20% glycerol with 300 mM D-glucose): 2.87 kcal/mol
ΔGu(H2O) of urea denaturation (GK-WT [2]; GK-WT in buffer with 300mM D-glucose): 2.48 kcal/mol
Kd (GK-W167 (W99R/W257F); 20% glycerol): 90 µM
Kd (GK-W167 (W99R/W257F); no glycerol): 380 µM
Kd (GK-W99 (W167F/W257F); 20% glycerol): 4.06 mM
Kd (GK-W99 (W167F/W257F); no glycerol): 18.8 mM
